Variants at the floor of the assay were thinned out.
B1: tRNA (parent)
chain: GUUCCGUUGGCGUAAUGGUAACGCGUCUCCCUCCUAAGGAGAAGACUGCGGGUUCGAGUCCCGUACGGAACG

Variants of: B1
Assay: yeast fitness relative to wild type (ratio to wild type); higher = fitter; tRNA-Arg(CCU), competitive growth, 37 C, YPD
In short: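 Amplicons of the tRNA-Arg(CCU) gene were sequenced, 100-nucleotide paired-end, from the start population and from each end population of a pooled yeast competition. The competition, in six parallel replicates, lasted 24 hours in YPD at 37°C. Fitness relative to wild type was calculated from changes in genotype frequencies. Genotypes had to have ≥ 100 starting reads, and estimates < 0.5 were set to 0.5.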
With GUUCCGUUGGCGUACUGGUAACGCGUCUCCCUCCUAAGGAGAAGACUGCAGGUUCGAGUGCCGGACGGAACG [A15C G50A C60G U64G] the yeast fitness was at most 0.5. With GUUCCGUUGGCGUACUGGUAACGCGUCUCCCUCCUAAGGAGAAGACUGCGCGUUCGAGUCUCGUACGGAACG [A15C G51C C61U] the yeast fitness was at most 0.5. GUUCCGUUGGCGUACUGGUAACGCGUCUCCCUCCUAAGGAGAAGACUGCGGAUUCGUGUUCCGUGCGAAACG [A15C G52A A57U C60U A65G G68A] gave a yeast fitness of at most 0.5. Work on GUUCCGUUGGCGUACUGGUAACGCGUCUCCCUCCUAAGGAGAAGACUGCGGCUUCGAGUCCCGUACGGAACG [A15C G52C] yielded a yeast fitness of 0.575. Variant GUUCCGUUGGCGUACUGGUAACGCGUCUCCCUCCUAAGGAGAAGACUGCGGGUUCAAGUCCCGUACAGAACG [A15C G56A G67A] has a yeast fitness of 0.61. In the case of GUUCCGUUGGCGUACUGGUAACGCGUCUCCCUCCUAAGGAGAAGACUGCGGGUUCGAAUCCCGUACGAAACG [A15C G58A G68A], the yeast fitness is reported as 0.611. GUUCCGUUGGCGUACUGGUAACGCGUCUCCCUCCUAAGGAGAAGACUGCGGGUUCGAGUCCCGUACCGAACG [A15C G67C] gave a yeast fitness of 0.684. Variant GUUCCGUUGGCGUACAGGUAGCGCGACUCUCUCCUAAGGAGAAGACUGCGGGUUCGAGUCCCGUACGGAACG [A15C U16A A21G U26A C30U] has a yeast fitness of at most 0.5. Work on GUUCCGUUGGCGUACAGGUAGCGCGACUCUCUCCUAAGGAGAAGACUGCGGGUUCGAGUCACGUACGGUACG [A15C U16A A21G U26A C30U C61A A69U] yielded a yeast fitness of 0.575. GUUCCGUUGGCGUACUGGAAACGCGUCUCCCUCCUAAGGAGAAGACUGCGGGUUCGAGUCCCGAGCUGAACG [A15C U19A U64A A65G G67U] gave a yeast fitness of at most 0.5. With GUUCCGUUGGCGUACUGGUAACGCGACUCCGACCUAAGGAGAAGACUGCGGGUUCGAGUCCCAUACGGAACG [A15C U26A C31G U32A G63A] the yeast fitness was at most 0.5. For GUUCCGUUGGCGUACUGGUAACGCGCCUCCCUCCUAAGGAGAAGACUGCGGGUUCAAGUCUCGUACGGAACG [A15C U26C G56A C61U], the yeast fitness was at most 0.5. With GUUCCGUUGGCGUACUGGUAACGCGUCACCCUCGUAAGGAGAUGACUGCGGGUUCGAGUCCCUCACGGAACG [A15C U28A C34G A43U G63U U64C] the yeast fitness was at most 0.5. GUUCCGUUGGCGUACUGGUAACGCGUCACCCUCGUAAGGAGAUGACUGCGGGUUCGAGUCCCGUACGCAACG [A15C U28A C34G A43U G68C] gave a yeast fitness of at most 0.5. Work on GUUCCGUUGGCGUACUGGUAACGCGUCCCCCUCCUAAGGAGAAGACUCCGGGUUCGAGUCCCGUACGGAACG [A15C U28C G48C] yielded a yeast fitness of at most 0.5. Variant GUUCCGUUGGCGUACUGGUAACGCGUCCCCCUCCUAAGGAGAAGACUCCGGGUUCGAGUCCCGUACGUUACG [A15C U28C G48C G68U A69U] has a yeast fitness of at most 0.5. Variant GUUCCGUUGGCGUACUGGUAACGCGUCUCCCACCUAAGGAGAAGACUGCGGGUUCGAGUCCCGUCCGGAACG [A15C U32A A65C] has a yeast fitness of at most 0.5. GUUCCGUUGGCGUACUGGUAACGCGUCUCCCUCCAAAGGAGAAGACUGCGGGUUCGAGUCCCGUACGGAACG [A15C U35A] gave a yeast fitness of 0.599. GUUCCGUUGGCGUACUGGUAACGCGUCUCCCUCCCAAGGAGAAGAGUGCGGGUUCGAGUCCCGUACGGAACG [A15C U35C C46G] showed a yeast fitness of 0.67. For GUUCCGUUGGCGUACUGGUAACGCGUCUCCCUCCCAAGGAGAAGACCGCGGGUUCGAGUCCCGUACGGAACG [A15C U35C U47C], the yeast fitness was at most 0.5. Variant GUUCCGUUGGCGUACUGGUAACGCGUCUCCCUCCUAAGGAGAAGACAGCGGGUUCGAGUCCCGUACGGAACG [A15C U47A] has a yeast fitness of 1.09. With GUUCCGUUGGCGUACUGGUAACGCGUCUCCCUCCUAAGGAGAAGACAGCGGGUUCGAGUCCCGUCCGGAACG [A15C U47A A65C] the yeast fitness was 0.561. GUUCCGUUGGCGUACUGGUAACGCGUCUCCCUCCUAAGGAGAAGACAGCGGCUUCGAGUCCCGUACGGAACG [A15C U47A G52C] gave a yeast fitness of 0.539. GUUCCGUUGGCGUACUGGUAACGCGUCUCCCUCCUAAGGAGAAGACCGCGGGUUCGAGUCCCGUACGGUACG [A15C U47C A69U] showed a yeast fitness of 0.551. GUUCCGUUGGCGUACUGGUAACGCGUCUCCCUCCUAAGGAGAAGACGGCGGCUUCGAGUCCCGUACGGAACG [A15C U47G G52C] gave a yeast fitness of at most 0.5. In the case of GUUCCGUUGGCGUACUGGUAACGCGUCUCCCUCCUAAGGAGAAGACGGCGGGUUCGAGUCCCGUACGUAACG [A15C U47G G68U], the yeast fitness is reported as at most 0.5. GUUCCGUUGGCGUACUGGUAACGCGUCUCCCUCCUAAGGAGAAGACUGCGGGGUCGAGUCCCGUACGGAACG [A15C U53G] showed a yeast fitness of 0.621. GUUCCGUUGGCGUACUGGUAACGCGUCUCCCUCCUAAGGAGAAGACUGCGGGUGCGAGUCCCGUACGGAACG [A15C U54G] showed a yeast fitness of 0.537. With GUUCCGUUGGCGUACUGGUAACGCGUCUCCCUCCUAAGGAGAAGACUGCGGGUUCGAGACACGUACGGAACG [A15C U59A C61A] the yeast fitness was 0.698. Variant GUUCCGUUGGCGUACUGGUAACGCGUCUCCCUCCUAAGGAGAAGACUGCGGGUUCGAGGCCCGUACGGAACG [A15C U59G] has a yeast fitness of 0.673. GUUCCGUUGGCGUAGUGGUCACGCGUCUCCCUCCUAAGGAGAUGACUGCGGGUACGAGUCCCGUACGGAACG [A15G A20C A43U U54A] gave a yeast fitness of at most 0.5. Work on GUUCCGUUGGCGUAGUGGUCACGCGUCUCCCUCUUAAGGAGAAGACUGCGGGUUCGAGGCCCGUACGGAACG [A15G A20C C34U U59G] yielded a yeast fitness of 0.705. GUUCCGUUGGCGUAGUGGUCACGCGUCUCCCUCCUAAGGAGAAGACUGCGGGUUCGAGUUCCGUACGGAACG [A15G A20C C60U] showed a yeast fitness of at most 0.5. Work on GUUCCGUUGGCGUAGUGGUCACGCGUCUCCCUCCUAAGGAGAAGACUGCGGGUUCGAGUCCGGUACGGAACG [A15G A20C C62G] yielded a yeast fitness of 0.731. With GUUCCGUUGGCGUAGUGGUUACGCGUCUGCCUCCUAAGGAGAGGACUGCGGGUUCGAGUCCCGUACAGAACG [A15G A20U C29G A43G G67A] the yeast fitness was at most 0.5. With GUUCCGUUGGCGUAGUGGUUACGCGUCUCCCUCCUAAGGAGAAGACUGCGGGUUCGAGUCCCGUACGAAACG [A15G A20U G68A] the yeast fitness was 0.545. GUUCCGUUGGCGUAGUGGUACCGCGUCUCCCUCCUAAGGAGAAGACUGCGGGUUCGAGUCCCGUACGGAACG [A15G A21C] showed a yeast fitness of 0.709.
